MC4R antag cAMP: human MC4R antagonism in cAMP assay | P32245 | MC4R-expressing cells, MTII-stimulated cAMP, LANCE TR-FRET | inhibition, % at 6.5 µM | 0.48% of 360,000 active | AID 540295;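 active means inhibition above its plate's cutoff, the mean of tested wells on that plate plus 3 SD, cut at about 29% in these data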;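 further: 0% = Melanotan II alone and 100% = Melanotan II plus saturating MCL0020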
Target sequence (P32245 whole entry, looked up): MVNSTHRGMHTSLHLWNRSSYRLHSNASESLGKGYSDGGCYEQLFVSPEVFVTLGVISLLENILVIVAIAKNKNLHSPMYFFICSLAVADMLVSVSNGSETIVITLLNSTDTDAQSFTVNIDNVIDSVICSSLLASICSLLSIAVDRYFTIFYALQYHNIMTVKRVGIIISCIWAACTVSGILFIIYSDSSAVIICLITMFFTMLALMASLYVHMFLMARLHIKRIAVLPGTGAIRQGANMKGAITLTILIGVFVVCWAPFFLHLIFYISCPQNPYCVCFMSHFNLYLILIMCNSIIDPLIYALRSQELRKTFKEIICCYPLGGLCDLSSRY
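Material: human MC4R-expressing U2OS cells. Probe or stimulus: Melanotan II challenge. Dosing: 6.5 µM single dose. Times: 30-min compound, 1-h challenge, 1-h detection, room temperature. Technique: TR-FRET with Eu-cAMP and labeled anti-cAMP, 671 nm. Replication: singlicate.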
NLRP3 yeast inh: NALP3 inhibition in yeast. Yeast reconstituted NLRP3/ASC/caspase-1, beta-gal luminescence, 24 h. inhibition, % at 10 µM. 0.39% of 330,000 active. AID 2825;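 active means inhibition of 50% or more; inactive means inhibition below 50%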;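 further: plate controls were induced DMSO wells for no effect and uninduced yeast grown without galactose for full effect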
TbMetRS inhib: blocks T. brucei methionyl-tRNA synthetase activity; purified T. brucei MetRS, ATP depletion, Kinase-Glo luminescence; inhibition, % at 11.9 µM; 0.4% of 360,000 active; AID 624268;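 active means inhibition above a per-plate cutoff of the control wells' mean inhibition plus 3 SD, cut at about 5.5% in these data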;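 further: 0% = DMSO wells median and 100% = median of wells with control inhibitor compound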
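Measured by: Kinase-Glo luciferase luminescence reporting remaining unconsumed ATP. Material: purified T. brucei MetRS enzyme. Doses: 11.9 µM compound single dose, 0.9% DMSO. Medium: HEPES buffer containing pyrophosphatase, BSA, spermine, DTT. Times: 15 min preincubation, 2 h reaction, all 25 °C. Reagent: methionine, ATP and bulk E. coli tRNA.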
NALP1 inh: NALP1 inhibition; S. cerevisiae NALP1/ASC/caspase-1 growth, X-gal OD620, 72 h; 0.61% of 280,000 active; inhibition, % at 10 µM; AID 2071; in the data active means inhibition mostly above about 24%, no sharp cut-off; inactive means mostly below about 32%
A1 inh: inhibitors of the anti-apoptotic protein A1, read as caspase activation | AID 2462 | caspase activation, % (test concentration not listed) | 0.066% of 330,000 active | MEF A1-2A-BIM cells, Caspase-Glo 3/7 luminescence, 3 h; percent of clofoctol response, vehicle zero;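 active means over half of replicate activation scores above 10%, or exactly half above 10 with the replicate mean above 10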
MC4R barr agon: human MC4R agonism via beta-arrestin | AID 540308 | U2OS MC4R beta-arrestin complementation, luminescence; percent of melanotan II response, DMSO zero | activation, % at 8.9 µM | 0.98% of 360,000 active | P32245;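 active means activation above a per-plate cutoff, the mean activation of sample wells on that plate plus 3 SD, cut at about 8% in these data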
An asterisk follows results filed as active; x = no result shown. The list is not random: actives were taken first. Their share in the collection is about 2.5%.

SMILES	MC4R antag cAMP	NLRP3 yeast inh	TbMetRS inhib	NALP1 inh	A1 inh	MC4R barr agon
CCOC(=O)CCS(=O)(=O)c1nc(-c2ccccc2)cc(C(F)(F)F)n1	16.4	42.1	-0.6	25.4	9.7*	-2.7
CCN1C(=O)N2C[C@H]3CON(C)[C@H]3C[C@H]2c2ccccc21	x	x	-0.9	x	x	x
CCO[C@@H]1OC(C(=O)NCc2ccccc2)=C[C@H](C2CCCCC2)[C@H]1CCCO	0.0	11.9	-0.6	21.0*	0.5	0.5
Cn1c(=O)c2c(-c3ccccc3)n(-c3ccccc3)cc2n(C)c1=O	-6.3	x	-0.8	x	x	0.8
O=C1c2[nH]nc(-c3ccccc3O)c2C(c2ccccc2)N1Cc1ccco1 (centres undefined)	-4.9	10.3	-1.8	31.0	0.0	9.2*
O=[N+]([O-])c1nn(-c2ccccc2)[n+]([O-])c1N1CCN(c2ccccc2F)CC1	-4.6	-1.7	-1.3	-4.3	0.4	9.3*
CC1OC(CC(=O)O)CC2=C1C(=O)c1c(O)cccc1C2=O (centres undefined)	40.4*	x	-0.1	x	x	-2.9
Cc1ccc(-n2nc(C)c3c(C)c(CCC(=O)O)c(C)nc32)cc1	11.1	16.2	-0.5	3.8	-0.2	0.0
O=C(NCc1ccccc1)c1ccc(OC2CSC2)cc1	4.0	21.8	-0.4	34.6*	-0.1	-1.3
CCCCN(CC)C(=O)c1cc2c(=O)[nH]c3ccc(C)cc3c2s1	4.7	10.8	0.0	28.3	-1.4	-2.0
COc1ccc(C2Nc3ccc4ccccc4c3-c3c2c(=O)oc2ccccc32)cc1 (centres undefined)	1.8	-17.3	-1.4	21.3	8.7*	6.7
Cc1cc(Cl)nc(-c2ccccc2)n1	0.7	8.3	0.4	-9.2	-0.1	-1.1
Brc1ccc(-c2nnc3ccc(N4CCN(c5ccccc5)CC4)nn23)cc1	5.3	-1.6	0.2	29.6*	1.2	1.6
O=S(=O)(c1ccccc1Br)N1CCN(c2ncccn2)CC1	12.2	41.5	-0.7	36.0*	-0.4	-1.4
C(=N\Nc1nc2ccccc2[nH]1)/c1ccccn1	1.5	x	-2.0	-14.1	x	-1.0
Cc1ccc([C@@H]2C[C@H]3[C@@H](CN2S(=O)(=O)c2ccc(Cl)cc2)C(=O)C[C@@H](c2ccc(Cl)cc2)N3S(=O)(=O)c2ccccc2C)cc1	1.9	x	-0.1	x	x	1.1
CC1CCC(NC(=O)c2[nH]c(C(F)(F)F)nc2-c2ccccc2)CC1 (centres undefined)	x	x	-1.1	x	x	x
CCOC1=C2CN(S(=O)(=O)c3ccc(C)cc3)CC[C@@H]2N(S(=O)(=O)c2ccc(C)cc2)[C@H](c2ccccc2)C1	x	x	-0.8	x	x	x
FC(F)(F)c1cc(CCN2CCNC[C@@H]2CC2CCCCC2)cc(C(F)(F)F)c1	1.0	32.4	-0.2	x	0.1	8.7*
O=C(Cn1cnc([N+](=O)[O-])c1)Nc1cc(Oc2ccc(Cl)cc2Cl)cc([N+](=O)[O-])c1	8.6	-3.9	78.4*	-11.2	1.2	1.2
NS(=O)(=O)c1ccc(Oc2ccc(S(N)(=O)=O)cc2)cc1	8.2	12.1	-0.6	-17.2	-0.5	2.3
COc1ccc(-c2nn(-c3ccccc3)cc2/C=N/NC(=O)c2ccc(Br)o2)cc1	-1.4	18.3	-0.8	12.6	-0.9	-0.2
CC1CCN(CCOCCOc2ccc(Br)cc2Cl)CC1	1.3	29.1	1.3	41.3	1.8	0.5
CCCc1nnc(NC(=O)CC(=O)Nc2ccccc2C(=O)O)s1	3.9	14.7	-1.3	40.0*	-6.1	0.6
O=S(=O)(c1ccc(F)cc1)n1ccc(-c2cccc(OCc3c(F)cccc3Cl)c2)n1	13.9	x	0.0	27.9*	0.5	-2.0
SMILES	MC4R antag cAMP	NLRP3 yeast inh	TbMetRS inhib	NALP1 inh	A1 inh	MC4R barr agon
Cc1cc(=O)[nH]c(SCC(=O)Nc2nnc(SCc3ccccc3)s2)n1	2.8	24.5	-1.4	-1.3	0.5	8.8*
CC1=C(C(=O)N2CCCCCC2)CC(CC(=O)NCCN2CCOCC2)C(=O)N1CCCN1CCCC1=O (centres undefined)	x	x	-0.4	x	x	x
CCC(C)(C)c1ccc(OCCCC[n+]2ccc(C)cc2)c(C(C)(C)CC)c1	x	-31.8	x	6.2	0.3	x
Cc1c(NC(=O)c2ccc(F)cc2)c(=O)n(-c2ccccc2)n1C	0.3	17.0	-0.4	35.8*	-0.7	-1.4
CCOc1ccc(C(=O)Nn2cnnc2)cc1	0.9	5.7	-0.7	33.4*	0.4	-0.8
CN(C)c1ccc(S(=O)(=O)c2ccc(Cl)cc2)cc1	-4.8	23.1	-1.2	8.2	-0.4	8.3*
CC1(C)N=C(SCC(=O)Nc2ccc(Cl)cc2)C(c2ccc(Cl)cc2)=N1	-0.4	40.0	1.1	36.5*	-0.2	-0.5
O=C(CCCN1C(=O)C(c2ccccc2)Oc2cccnc21)Nc1ccccc1Cl (centres undefined)	-1.4	7.1	-0.1	9.9	1.5	2.3
CC1CCc2nc(NC(=O)CN3CCN(Cc4ccc5c(c4)OCO5)CC3)sc2C1 (centres undefined)	19.5	33.4	0.9	21.1	0.3	9.3*
Cc1ccc(Cn2ccsc2=NC(=O)CCl)cc1	9.3	6.2	-0.2	-10.4	1.3	15.1*
Cc1ccccc1OCc1nc2ccc(S(=O)(=O)N3CCOCC3)cc2[nH]1	5.5	-10.2	1.0	10.9	0.5	-1.8
Cc1ccc(S(=O)(=O)NC2CCCC2)cc1C	-1.5	-8.8	-0.3	38.6*	-0.1	-1.0
Cc1cc(C(C#N)c2ccc(Cl)cc2)c(Cl)cc1NC(=O)c1cc(I)cc(I)c1O (centres undefined)	2.8	35.2	-1.7	x	5.8*	5.9
CC(C)c1ccc2[nH]c(O)c(N=NC(=O)c3cccc(S(=O)(=O)Nc4ccc(Cl)cc4)c3)c2c1	4.0	-11.2	-0.3	12.9	13.3*	-0.6
CC1=NN(C(=O)c2csc(C)c2)C(O)(C(F)(F)F)C1 (centres undefined)	-1.2	11.6	-2.2	x	-0.1	-1.2
Oc1c(Cl)cc(Cl)cc1/C=N/c1nc(-c2ccc(Cl)cc2)cs1	34.4*	12.1	-0.3	11.8	0.7	-1.6
COc1ccccc1NC(=O)c1nnn(CC(=O)Nc2ccccc2)c1N	-1.8	-16.2	-0.3	-96.9	-0.8	-0.7
COc1cc2cnc(-c3ccsc3)cc2cc1OC	-2.2	44.7	-0.4	x	-1.6	-0.3
O=C(c1c[nH]c2ccccc12)N1CCN(c2ccccc2)CC1	6.4	-1.7	-0.1	19.4	-1.2	-1.6
CC(=O)Nc1ccc(OCc2cccc3ccccc23)cc1	19.7	32.1	0.4	29.1*	-0.7	2.2
CCOC(=O)c1ccc(N2Cc3ccccc3C2=N)cc1	6.7	3.5	0.0	39.5*	0.9	0.8
